The source of these data is ChEMBL document CHEMBL3351637 (Eur J Med Chem, 2014).

Structures are written as SMILES. Activity calls are given as the source filed them. No cut-off for these calls is given here.

Usually IC50 stands for the concentration needed to halve the response being measured.

Data set [1] is described as follows: Stability of the compound assessed as compound mean nano particles size diluted with water at 2 mg/ml measured after 3 months at 5 degC by quasi-elastic light scattering method. It counts as physicochemical. The settings on record: buffer, 2191.5 h. Put shortly:
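Nanoassemblies made by nanoprecipitation in water as 2 mg/mL dispersions, stored at 5°C. Size checked after three months on samples diluted with water, by light scattering.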

Data set [2] is described as follows: Stability in human serum at 37 degC assessed as ratio of HPLC area of peaks corresponding to intact compound at time zero at 2 mg/ml measured after 48 hrs. The settings on record: read-out: Stability. The format is ADME, cell-free.
Data set [3] can be described thus: Stability of the compound in water assessed as compound mean nano particles size at 2 mg/ml by quasi-elastic light scattering method. The settings on record: buffer. The format is physicochemical. Put shortly:
(§1)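 Nanoassemblies formed by solvent displacement into water, 10 mM buffers (citrate or acetate pH 4.5, phosphate pH 7.5, borate or carbonate pH 10.2) or 100 mM NaCl, final 2 mg/mL. Mean diameter by quasi-elastic light scattering at 90° and 25°C, on samples diluted 1:20 in water; each value the average of five measurements.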

A short description of data set [4]: Stability of the compound in pH 4.5 citrate buffer assessed as compound mean nano particles size at 2 mg/ml by quasi-elastic light scattering method. The format is physicochemical. Put shortly:
as §1

The nature of data set [5]: Stability of the compound in pH 4.5 acetate buffer assessed as compound mean nano particles size at 2 mg/ml by quasi-elastic light scattering method. The format is physicochemical. In short, it runs like this: as §1
The nature of data set [6]: Stability of the compound in pH 7.5 phosphate buffer assessed as compound mean nano particles size at 2 mg/ml by quasi-elastic light scattering method. It counts as physicochemical. In short, it runs like this: as §1
The nature of data set [7]: Stability of the compound in pH 10.2 borate buffer assessed as compound mean nano particles size at 2 mg/ml by quasi-elastic light scattering method. It counts as physicochemical. In short, it runs like this:
as §1

A short description of data set [8]: Stability of the compound in pH 10.2 carbonate buffer assessed as compound mean nano particles size at 2 mg/ml by quasi-elastic light scattering method. The format is physicochemical. Put shortly:
as §1

Data set [9] in a line: Stability of the compound in presence of 100 mM NaCl assessed as compound mean nano particles size at 2 mg/ml by quasi-elastic light scattering method. The format is physicochemical. In short, it runs like this:
as §1

Data set [10] relates to A549. Description: Inhibition of microtubule bundle formation in human A549 cells assessed as cell shrinking at 200 ug/mL incubated for 1 hr by alpha-tubulin staining based fluorescence microscopy. Put shortly:
(§2)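 A549 cells seeded on glass coverslips at 50000 cells/ml, grown 24 h, then exposed 1 h to 200 µg/ml conjugate or parent drug. Fixed and permeabilized in methanol at -20°C for 6 min, blocked in PBS + 5% BSA, stained with anti-α-tubulin (1:500, 1 h, 37°C), Alexa568 secondary and DAPI nuclei, then imaged by fluorescence microscopy at 63x.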

For data set [11], the system named is A549. The data set is described as follows: Inhibition of microtubule bundle formation in human A549 cells assessed as cell detachment at 200 ug/mL incubated for 1 hr by alpha-tubulin staining based fluorescence microscopy. Put shortly: as §2
Data set [12] has as its system A549. The data set is described as follows: Binding affinity to microtubule in human A549 cells at 200 ug/mL incubated for 1 hr by alpha-tubulin staining based fluorescence microscopy. The format is cell-based. Put shortly: as §2
The test system of data set [13] is MCF7. Description: Cytotoxicity against human MCF7 cells after 48 hrs by SRB assay. The format is functional, cell-based. The settings on record: MCF7, 48 h. Put shortly: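 Nanoassemblies diluted in culture medium and added at various concentrations for 48 h at 37°C/5% CO₂. Survival % vs untreated control; run thrice in triplicate; IC50 from dose–effect curves.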

Data set [14] deals with MCF7. The data set is described as follows: Cytotoxicity against human MCF7 cells in presence of 10 mM DTT after 48 hrs by SRB assay. The format is functional, cell-based. The settings on record: MCF7, 48 h.
The test system of data set [15] is A549. The data set is described as follows: Cytotoxicity against human A549 cells after 48 hrs by SRB assay. It counts as functional, cell-based. The settings on record: A549, 48 h. (In general: In SRB staining, fixed cells bind dye roughly in proportion to their protein.)

On to `CC(=O)O[C@H]1C(=O)[C@@]2(C)[C@H]([C@H](OC(=O)c3ccccc3)[C@]3(O)C[C@H](OC(=O)[C@H](OC(=O)CCCSSCCCC(=O)OCCC/C(C)=C/CC/C(C)=C/CC/C=C(\C)CC/C=C(\C)CCC=C(C)C)[C@@H](NC(=O)c4ccccc4)c4ccccc4)C(C)=C1C3(C)C)[C@]1(OC(C)=O)CO[C@@H]1C[C@@H]2O`, for which the Stability in [1] is listed as 106.5 nm; in data set [3], 100.8 nm; in data set [4], 462.4 nm; in [5] it was more than 2 um; in data set [6] it was 162.4 nm; in data set [7], 181.7 nm. The Stability is on record as 723.3 nm in data set [8] and more than 2 um in [9]. Also, the remaining at 48 h, 2 mg/ml in [2] turned out to be 93%. For the same compound, the inhibition result in the data set with A549 [10] and in the data set on A549 [11] was “Active” in each case. Besides, in the data set on A549 [12], the result was Active. The figures for the IC50 with MCF7 [13], in the data set on MCF7 [14] and in the data set on A549 [15] were 60 nM, 3 nM and 490 nM, respectively.
